Test results published in ChEMBL document CHEMBL1828502, “Quinolinyl and quinolinyl N-oxide chalcones: synthesis, antifungal and cytotoxic activities” (Eur J Med Chem, 2011).
≈ marks a conversion by molar mass, not a printed value.

Tests used:
[1] = system: Paracoccidioides brasiliensis; test: Antifungal activity against Paracoccidioides brasiliensis Pb18 by serial dilution method; type: functional
[2] = system: Cryptococcus gattii species complex; test: Antifungal activity against Cryptococcus gattii by two fold serial dilution method; type: functional, Cryptococcus bacillisporus
Summary of the method: (§1)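 Broth microdilution MIC following CLSI M27-A2 with twofold serial dilutions; strains ATCC 18804 (C. albicans), ATCC 22019 (C. parapsilosis), ATCC 750 (C. tropicalis), ATCC 32608 (C. gattii), kept on Sabouraud dextrose agar at 4 °C. Amphotericin B and trimethoprim/sulfamethoxazole served as positive controls.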

Candida parapsilosis = test: Antifungal activity against Candida parapsilosis by two fold serial dilution method; type: functional; conditions: Lodderomyces parapsilosis; summary of the method: as §1
Candida tropicalis [3] = test: Antifungal activity against Candida tropicalis by two fold serial dilution method; type: functional; summary of the method: as §1
Candida albicans = test: Antifungal activity against Candida albicans by two fold serial dilution method; type: functional; summary of the method: as §1
Jurkat = test: Anticancer activity against human Jurkat cells after 48 hrs by MTT assay; type: functional, cell-based
Summary of the method: (§2)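 HL60 and Jurkat leukemia lines plated at 50,000 and 100,000 cells/well respectively and pre-incubated 24 h at 37 °C, 5% CO2. Compounds dissolved in DMSO and tested over a concentration range of […] for 48 h. Viability read by MTT reduction (4 h), formazan dissolved in acidic isopropanol, OD 590 nm. Values normalized to 0.05% DMSO control; IC50 taken graphically from dose-effect curves. Triplicate, three separate days.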

MCF7 = test: Anticancer activity against human MCF7 cells after 48 hrs by sulforhodamine B assay; type: functional, cell-based
Summary of the method: (§3)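 Solid tumour lines from NCI (NCI colorimetric protocol), seeded and pre-incubated 24 h at 37 °C, 5% CO2, then exposed to compounds for 48 h. Proteins fixed with trichloroacetic acid, stained with sulforhodamine B, dye dissolved in 10 mM Tris, absorbance at 515 nm compared against initial-density control wells. IC50 from dose-response curves built with 1:2 serial dilutions; duplicate, repeated at least three times.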

Candida tropicalis [4] = test: Antifungal activity against Candida tropicalis after 2 days by broth microdilution method in presence of 1 M osmotic stabilizer sorbitol; type: functional; conditions: 48 h
[5] = system: Cryptococcus gattii species complex; test: Antifungal activity against Cryptococcus gattii by two fold serial dilution method after 3 days by broth microdilution method in presence of 1 M osmotic stabilizer sorbitol; type: functional, Cryptococcus bacillisporus; conditions: 72 h
[6] = system: Paracoccidioides brasiliensis; test: Antifungal activity against Paracoccidioides brasiliensis Pb18 after 10 days by broth microdilution method in presence of 1 M osmotic stabilizer sorbitol; type: functional; conditions: 240 h
HL-60 = test: Anticancer activity against human HL60 cells after 48 hrs by MTT assay; type: functional, cell-based; summary of the method: as §2
UACC-62 = test: Anticancer activity against human UACC62 cells after 48 hrs by sulforhodamine B assay; type: functional, cell-based; summary of the method: as §3
TK-10 = test: Anticancer activity against human TK10 cells after 48 hrs by sulforhodamine B assay; type: functional, cell-based; summary of the method: as §3
[7] = Homo sapiens, HL-60, 48 h, read-out: IC50
[8] = Homo sapiens, Jurkat, 48 h, read-out: IC50
[9] = Homo sapiens, MCF7, 48 h, read-out: IC50
[10] = Homo sapiens, UACC-62, 48 h, read-out: IC50
[11] = Homo sapiens, TK-10, 48 h, read-out: IC50

Row | Compound | MIC [1] | MIC [2] | MIC (Candida parapsilosis) | MIC (Candida tropicalis [3]) | MIC (Candida albicans) | IC50 (Jurkat; jurkat) | IC50 (MCF7; mcf7) | MIC (Candida tropicalis [4]) | MIC [5] | MIC [6] | IC50 (HL-60; hl-60) | IC50 (UACC-62; uacc-62) | IC50 (TK-10; tk-10) | IC50 (HL-60; [7]) | IC50 (Jurkat; [8]) | IC50 (MCF7; [9]) | IC50 (UACC-62; [10]) | IC50 (TK-10; [11])
1 | C[C@@H]1[C@H](O)[C@@H](C)/C=C/C=C/C=C/C=C/C=C/C=C/C=C/[C@H](O[C@@H]2O[C@H](C)[C@@H](O)[C@H](N)[C@@H]2O)C[C@@H]2O[C@](O)(C[C@@H](O)C[C@@H](O)[C@H](O)CC[C@@H](O)C[C@@H](O)CC(=O)O[C@H]1C)C[C@H](O)[C@H]2C(=O)O [AMPHOTERICIN B] | 0.006 µg/mL (≈ 0.00649 µM) | 1.2 µg/mL (≈ 1.3 µM) | 0.5 µg/mL (≈ 0.541 µM) | 0.25 µg/mL (≈ 0.271 µM) | 1 µg/mL (≈ 1.08 µM) | – | – | – | – | – | – | – | – | – | – | – | – | –
2 | Cc1ccc(C(=O)/C=C/c2ccc3c(ccc[n+]3C)c2)cc1.[I-] | 62.5 µg/mL | 7.8 µg/mL | > 500 µg/mL | 15.6 µg/mL | 125 µg/mL | Not Active | Not Active | 62.5 µg/mL | 15.5 µg/mL | > 31.2 µg/mL | Not Active | Not Active | Not Active | – | – | – | – | –
3 | O=C(/C=C/c1ccc2c(ccc[n+]2[O-])c1)c1ccccc1 | 62.5 µg/mL (≈ 227 µM) | 250 µg/mL (≈ 908 µM) | > 500 µg/mL | > 500 µg/mL | > 500 µg/mL | Not Active | Not Active | – | – | – | – | Not Active | Not Active | 4.9 µg/mL (≈ 17.8 µM) | – | – | – | –
4 | C[n+]1cccc2cc(/C=C/C(=O)c3ccc(F)cc3)ccc21.[I-] | – | 15.6 µg/mL | > 500 µg/mL | 62.5 µg/mL | 500 µg/mL | Not Active | Not Active | > 31.2 µg/mL | 62.5 µg/mL | > 31.2 µg/mL | Not Active | Not Active | Not Active | – | – | – | – | –
5 | COc1ccc(C(=O)/C=C/c2ccc3c(ccc[n+]3[O-])c2)cc1 | 15.6 µg/mL (≈ 51.1 µM) | > 500 µg/mL | > 500 µg/mL | > 500 µg/mL | > 500 µg/mL | – | – | > 31.2 µg/mL | > 31.2 µg/mL | 15.6 µg/mL | – | – | – | 14.8 µg/mL (≈ 48.5 µM) | 36.3 µg/mL (≈ 119 µM) | 1.15 µg/mL (≈ 3.77 µM) | 4.3 µg/mL (≈ 14.1 µM) | 5.25 µg/mL (≈ 17.2 µM)
6 | C[n+]1cccc2cc(/C=C/C(=O)c3ccccc3)ccc21.[I-] | 500 µg/mL | 31.2 µg/mL | > 500 µg/mL | 125 µg/mL | > 500 µg/mL | Not Active | Not Active | – | – | – | Not Active | Not Active | Not Active | – | – | – | – | –
7 | COc1ccc(C(=O)/C=C/c2ccc3ncccc3c2)cc1 | 62.5 µg/mL (≈ 216 µM) | > 500 µg/mL | > 500 µg/mL | > 500 µg/mL | > 500 µg/mL | – | – | – | – | – | – | – | Not Active | 12.6 µg/mL (≈ 43.5 µM) | 19.6 µg/mL (≈ 67.7 µM) | 0.19 µg/mL (≈ 0.657 µM) | 22.5 µg/mL (≈ 77.8 µM) | –
8 | O=C(/C=C/c1ccc2ncccc2c1)c1ccc([N+](=O)[O-])cc1 | 500 µg/mL (≈ 1640 µM) | > 500 µg/mL | > 500 µg/mL | > 500 µg/mL | > 500 µg/mL | – | – | – | – | – | – | – | – | – | – | – | – | –
9 | O=C(/C=C/c1ccc2ncccc2c1)c1ccccc1 | – | 125 µg/mL (≈ 482 µM) | > 500 µg/mL | > 500 µg/mL | > 500 µg/mL | Not Active | – | – | – | – | Not Active | – | – | – | – | 1.1 µg/mL (≈ 4.24 µM) | 3.83 µg/mL (≈ 14.8 µM) | 7 µg/mL (≈ 27 µM)
10 | COc1cc([C@@H]2c3cc4c(cc3[C@@H](O[C@@H]3O[C@@H]5CO[C@@H](C)O[C@H]5[C@H](O)[C@H]3O)[C@H]3COC(=O)[C@H]23)OCO4)cc(OC)c1O [ETOPOSIDE] | – | – | – | – | – | – | – | – | – | – | – | – | – | 0.47 µg/mL (≈ 0.799 µM) | 2.8 µg/mL (≈ 4.76 µM) | 0.03 µg/mL (≈ 0.051 µM) | 1.4 µg/mL (≈ 2.38 µM) | 20.4 µg/mL (≈ 34.7 µM)
11 | O=C(/C=C/c1ccc2c(ccc[n+]2[O-])c1)c1ccc(Cl)cc1 | 15.5 µg/mL (≈ 50 µM) | 250 µg/mL (≈ 807 µM) | > 500 µg/mL | > 500 µg/mL | > 500 µg/mL | – | – | > 31.2 µg/mL | > 31.2 µg/mL | 15.6 µg/mL | – | – | – | 33.8 µg/mL (≈ 109 µM) | 4.9 µg/mL (≈ 15.8 µM) | 6.6 µg/mL (≈ 21.3 µM) | 4.9 µg/mL (≈ 15.8 µM) | 1.7 µg/mL (≈ 5.49 µM)
